System: MS2 coat protein
Assay: apparent Kd, MS2 coat protein; higher = weaker binding; RNA-MaP array; FMN 200 µM where present
How it was run: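 Each design was made on Illumina sequencing-chip clusters by stalled E. coli RNA polymerase and titrated with SNAP-549-labelled MS2 coat protein from 0.7 or 1.5 nM, doubling to 3 µM, in the absence and then the presence of constant ligand. The buffer was 100 mM Tris-HCl pH 7.5, 80 mM KCl, 4 mM MgCl2, BSA, DTT, yeast tRNA and Tween-20. The apparent Kd is the median of filtered per-cluster fits of binding curves, with green signal normalised to red-channel RNA signal and control-cluster median Fmax.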

[1] = designed as: OFF switch for flavin mononucleotide, no ligand
[2] = ligand present: flavin mononucleotide, designed as: OFF switch for flavin mononucleotide
[3] = designed as: ON switch for flavin mononucleotide, no ligand
[4] = ligand present: flavin mononucleotide, designed as: ON switch for flavin mononucleotide

Sequence | apparent Kd [1] [nM] | apparent Kd [2] [nM] | apparent Kd [3] [nM] | apparent Kd [4] [nM]
CGUAGCAAAGUGAGGAUAUCUAGAGCGAUAGCUCUAGAGAAGGCACAUGAGGAUCACCCAUGUGAUCAGCUACG | 276 | 899 |  | 
GUCAGCUCGUGAGGAUAUACAUGUGCUGGAGACAGCACUAUUAUGUUCACAUGAGGAUCACCCAUGUAGAAGGCACGAGCUGAU | 16.8 | 20.9 |  | 
AGAAAACAGGAGAAGGGCCCACGUGAACCUCCAUAUCUGCGAAACAUGAGGAUCACCCAUGUGAGGCAGGAUAUCCAAUUACUU | 9.32 | 38.7 |  | 
UAGCUCGUGUGAGGAUAUGCCGCCGUUUCGGCUGCAGAAGGUGCUACGUUACAUGAGGAUCACCCAUGUCUCUGUUGUUUCGUC |  |  | 32.5 | 30.5
CCAUGUUAGCAGGAUAUGCUAUUAAUCUUUUAUGCAGAAGGGCUUACAUGAGGAUCACCCAUGUAUUAAGUCAA | 14.1 | 47.8 |  | 
CUGAUGUGAGGAUAUGUGAUCUGCCUUCUAUAUAGAUGAUUACAGAAGGCACAUGAGGAUCACCCAUGUAGAUC | 74.7 | 62.6 |  | 
AAUAACAGAGGAUAUACUAUUUUAUGUGUUUGUUGUUUUAAACAUGAGGAUCACCCAUGUAGAAGGCUGAUUGA | 38.2 | 45.4 |  | 
AGUCGGAGCAGAGGAUAUAUACAUGAGGAUCACCCAUGUAAAUGAAUGAGCUGGAAACAGCAAGUAUAGAAGGCUGCUCCGACA | 15.2 | 16 |  | 
CGAUAACAUAGUUAUCCGUAACGGACAUGAGGAUCACCCAUGUAGGAUAUGUUACUAAACUAGUAACAGAAGGACAUGAGUCUU |  | 295 |  | 
AAAUAAAGCAGUGUAUUAAGAUCACAUGAGGAUCACCCAUGUAGAAGGCUCGAGCAAAAUGCUCGAGAGGAUAUACAACACUGC | 10.2 | 195 |  | 
ACAUUUAAUACAGGAUAUGUUGGUAUACAAUAGAUUGGUUAUAACACAUCAACAGAAGGGUAGAACAUGAGGAUCACCCAUGUA |  |  | 53.6 | 23.3
GCUAAACAUGAGGAUCACCCAUGUACCGAUCACUAAGGAUAUGGGCGAAUAACGGCUCGGCCAGAAGGUAGAGAUG |  |  | 66.9 | 81.8
CUCUUGUUAGGAUAUCAAACCGGCGGCGGAGCCGCCGGAAGUGAGAAGGGACAUGAGGAUCACCCAUGUAAGAA | 71.5 | 312 |  | 
AUUUUACAUGAGGAUCACCCAUGUUUUGGUGGGUCAGGAUAUAGAUCGGAUGAGUUCUGGCUAGAAGGGACAUAUA |  |  | 75.9 | 66.4
UAUAUUUAUGUAGGAUAUGGUAUAUAAAAUAUACCAGAAGGACAUGAGGAUCACCCAUGUAUGAAAUUCCAUAAUUGCCGUGUA | 12.7 | 14.8 |  | 
GAAAAACAUGAGGAUCACCCAUGUAGAAAUAUGGGAGGAUAUACAAAGACGAAAGUCAAAGUAGAAGGCCUAAAAG |  |  | 125 | 31
UCAUUUCUGUUAGGAUAUUAAAACAUGACGAUACAUGAGGAUCACCCAUGUUAAGAAGGAACAAAUACAUAUAAUGCAAUGUUC | 12.5 | 10.7 |  | 
AAAUGCCUGUCGAUGCUCGACAUGAGGAUCACCCAUGUAUAGCAGGAUAUGCAGAACUGACUCGUGCAGAAGGGCUAUACCUAC | 17.8 | 37.4 |  | 
GCGAUUGCGUAGAAGGUACAAUUUAAUACAUUGUAAGGAUAUACUUACAUGAGGAUCACCCAUGUUAAUGGAAUUUGCAAUCGC |  |  | 16.7 | 10.8
UAAGAGUGAGGAUAUACGUCGCUGGUCCGGAUGGACGCAUGACAUGAGGAUCACCCAUGUAGAAGGCACAAAAC | 35 | 130 |  | 
CAUAUGUCAGGAUAUUAUCUCAAGGUAUUCGUUACUAACGAUAAGAAGGGACAUGAGGAUCACCCAUGUGCCGC | 18.4 | 24.2 |  | 
CCAGAAUAGAAGGAUAUCGUGCUAUAGAGCGGAUGAGAAGGUCUGACAUGAGGAUCACCCAUGUGCACUUCAUG | 103 | 320 |  | 
GUGCACAUUCGAGGAUAUCGGAGAGAGAUCCUUCGAGAAGGCGAUUCAUGCUGUGUUAUUCUGGACAUGAGGAUCACCCAUGUG |  |  | 326 | 172
UGUGCGUAUGUGAGGAUAUGCUGGUCCUUGGCUCGGCAGAAGGCACAUGAGGAUCACCCAUGUGGUGUCGUACA | 227 | 37.5 |  | 

Sequence | apparent Kd [1] [nM] | apparent Kd [2] [nM] | apparent Kd [3] [nM] | apparent Kd [4] [nM]
UAAAUUCGAAACAUGAGGAUCACCCAUGUGUUGUGGUUUAUAUAGGAUAUGUGGAUACUUUUUUGACAGAAGGAUGAUGGUACU |  |  | 13.2 | 10.9
UUGUUAGGGAGAGGAUAUUGACAUGAGGAUCACCCAUGUAUUUGGGAGUGUUUACUGAAUUCUCACGAGAAGGCUUACAAAUUU | 584 | 534 |  | 
AAAGUUCGAGGAUAUCUACUUAGCUACAUGAGGAUCACCCAUGUUAUCCUCCCGCUGGGAAGAGAAGGCGGUUAAA | 36.5 | 210 |  | 
AUGAAAGUAACACAGGAUAUCCAGGAUACAACAUGAGGAUCACCCAUGUACAUACGAACGUAUAAGGAGAAGGGUGGAUGAUCUUC |  |  | 215 | 264
AGAAACUACGAGAAGGACAAAACCGGUGCCGCAAACAUGAGGAUCACCCAUGUAGGAUAUCGUAGUUUCAGGAUCGUGAGAUCA | 9.2 | 31.2 |  | 
UUAAUUAUACAAGGAUAUCUAUUGUUAUGUCGACUUACAUGAGGAUCACCCAUGUUAAUAUAUGAAGAGAAGGUGUAUUUUCAG |  |  | 157 | 90
CGCUCAGAGAACGAUACGAAUAGACAUGAGGAUCACCCAUGUAGAAGGACAACGGAAUAAACGUUGUAGGAUAUACAUUUAGCG | 24.6 | 52.6 |  | 
UAUAUAUAGUAAGGAUAUGUAAUUACUUUAUAAACAGAAGGUACUGACAUGAGGAUCACCCAUGUUUUAGUGUGGGCAUGUAGA | 87 | 113 |  | 
GGGUACAUCGGAGGAUAUCAUGUAAAUACAUGAGGAUCACCCAUGUCGAUGGAGACAUCGGAGAUUGAGAAGGCCGAUGCACCG |  |  | 203 | 8.97
GGGCAAAAGUAGAAGGGAUAUACGAAAAGUAUAUCAGGAUAUACAUGAGGAUCACCCAUGUUCUAAAAGUGAUAAUCCUCCCUA | 70 | 346 |  | 
CCGUGACAUGAGGAUCACCCAUGUACUCGAGAAAUCGAGUGUAGAAGGGUGACCGGUCGUUUGGCACAGGAUAUACACGGUGUG |  |  | 16.6 | 8.92
GCCGAAAGUGUGAGGAUAUACCUAUGGAAACAUAGGUAGAAGGCACAUGAGGAUCACCCAUGUUCCUCAUCGGC | 123 | 623 |  | 
GAUUAACAUGAGGAUCACCCAUGUGAGGAUAUGGAAUGGCUCACUUUUCGAUUCCCGUCUAGAAGGCACAUCUU | 54.6 | 53.3 |  | 
UAUUAACACGAAGGAUAUGGUUACAUGAGGAUCACCCAUGUAUGUAUAUUGAUCUAGAUUUUUAACCAGAAGGUCGUGAGUAAA | 50.8 | 72.2 |  | 
CGCGAACAGUUUUACAUGAGGAUCACCCAUGUGGACUCAUGGUAGGAUAUCGGGAAGGAGGAAACCGAGAAGGGCUGGUGAGCC |  |  | 312 | 256
GUAGCAUUCUGAGGAUAUUCAUACCGGAAACGGACAUGAGGAUCACCCAUGUGGCGAAAGCCUUGGAAGAAGGCAGUAUGCUAC |  |  | 4.27 | 3.56
CGAACCAUGUAGAAGGCUGUCUUAAAAUAGGACAGAGGAUAUACAUGAGGAUCACCCAUGUACUCCUUUAAAAGGUUCGAAAUA |  | 7.03 |  | 
UGCAGCGUGCACAUGAGGAUCACCCAUGUGCCAGUGGACGCACAGGAUAUGCAAUCGUACGGCUAGCAGAAGGGUGGGUCUCAC |  |  | 7.37 | 7
GACGCUGACCGAGGAUAUACAAUAAAACAACAAACACCUCGUGUCAGAACAUGAGGAUCACCCAUGUAGAAGGCGGCAGGUCUA | 48.6 | 127 |  | 
UCCACUGCUGAGAAGGGAUAGAUAUCGUUCUAGUCAGGAUAUCAAUACAGUGCAGCAUGAGGACAUGAGGAUCACCCAUGUAUU |  |  | 14.2 | 10.9
GUGCCGAACCUAGGAUAUCUUAUCGGGUUCCGCCGUGGCUUAGCGACAUGAGGAUCACCCAUGUAAGAGAAGGAGGUGGUGGAG | 299 | 259 |  | 
UCUACAUAAAUUCAUCAAUACAGAAAGGAUAUGAGAUACAUGAGGAUCACCCAUGUGCAUGGGAAUUAGAAGGUUCAAUUAGCU | 94.2 | 58.6 |  | 
UGGAUCAAUACAGGAUAUGGUGACGCACAUGAGGAUCACCCAUGUCCGCAGCGUGCUAAGCACGCCCAGAAGGGUAUUAAUUCG |  |  | 885 | 90
GCCAUCGCAUGAGGAUAUCGUCAGGUUUCCUGACGAGAAGGCAUGUCAUAAGACAUGAGGAUCACCCAUGUAGUUAAGAUGGCA |  |  | 658 | 57
